Test results from ChEMBL document CHEMBL5113516, “2-(Fluoromethoxy)-4'-(S-methanesulfonimidoyl)-1,1'-biphenyl (UCM-1306), an Orally Bioavailable Positive Allosteric Modulator of the Human Dopamine D1 Receptor for Parkinson's Disease” (J Med Chem, 2022).
Activity calls are given as the source filed them. The calls are words filed in the database; no cut-off is given here.

What was measured:
[1] = target: D(1A) dopamine receptor (Homo sapiens) (UniProt P21728); assay: Positive allosteric modulation of D1R expressed in human SK-N-MC cells assessed as potentiation of DA-induced cAMP production pretreated with compound for 15 mins followed by dopamine addition measured after 15 mins by HTRF assay relative to control; format: functional, cell-based; details: dose 0.1-10 µM, time 30.0 min
Summary of the method: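 Human SK-N-MC neuroblastoma cells with endogenous D1R, seeded at 1×10^4 cells/well in Opti-MEM with 500 μM IBMX. Preincubated with 10 μM compound for 15 min at 25 °C, then dopamine concentration–response for 15 min at 25 °C. Lysed and cAMP read by HTRF. Change in dopamine Emax used; >20% potentiation taken as a potential PAM.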

[2] = Toxicity in cocaine-induced hyperactive C57BL/6 mouse model assessed as hyperlocomotion at 1 mg/kg, ip pretreated for 15 mins followed by cocaine addition measured after 15 mins; format: organism-based; details: in vivo, 0.5 h, time 30 min
Summary of the method: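 Three-month-old male C57BL/6J mice, 8 per group, habituated to injections for 5 days. Given 1 mg/kg ip in sterile saline (20 mL/kg) 15 min before cocaine 20 mg/kg sc. Placed in a 50 cm open field 5 min after cocaine. Horizontal locomotion (total distance, cm) video-tracked in 2 min blocks over 30 min.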

Mus musculus [3] = assay: Anti-parkinson activity in reserpine induced C57BL/6 mouse model assessed as decrease in locomotion at 100 to 400 mg/kg, ip measured for 60 mins; format: functional, organism-based; details: dose 100-400 mg/kg
Summary of the method: (§1)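 Male C57BL/6 mice (22–25 g), n = 10/group, given reserpine 2.5 mg/kg sc (DMSO/saline). 20 h later dosed with vehicle or 30 mg/kg po (5% NMP + 5% solutol HS-15 + 90% saline), and/or L-DOPA 100 or 400 mg/kg ip plus carbidopa 100 mg/kg ip 30 min before recording. Placed in cage 15 min after the po dose. Total distance travelled over 60 min by video tracking.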

Mus musculus [4] = assay: Anti-parkinson activity in reserpine induced C57BL/6 mouse model assessed as decrease in locomotion at 30 mg/kg, po measured for 60 mins; format: functional, organism-based; summary of the method: as §1
Mus musculus [5] = assay: Cognitive enhancing effect in C57BL/6J mouse assessed as ratio of novel to familiar at 1 mg/kg, ip by novel object recognition test; format: functional, organism-based; details: time 24-96 hrs
Summary of the method: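 Three-month-old male C57BL/6J mice, 8 per condition. After 5 min habituation to an empty 40 cm open field, given 1 mg/kg ip or vehicle (0.9% NaCl). 20 min later, 10 min acquisition with two identical objects. Later 10 min test sessions at 24 and 96 h. Nose/forepaw exploration scored. Discrimination ratio = (novel − familiar)/total exploration time.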

[6] = Ratio of drug concentration in brain to plasma in BALB/c mouse plasma at 5 mg/kg, po administered as single dose measured 0.5 to 4 hrs; format: ADME, organism-based; details: time 0.5-4 hrs
Summary of the method: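 Male BALB/c mice given a single oral dose of 5 mg/kg. Plasma, brain and CSF levels measured over time. Brain-to-plasma concentration ratios calculated between 0.5 and 4 h.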

[7] = filed as positive allosteric modulator

D(1A) dopamine receptor (Homo sapiens), sequence (P21728 whole entry): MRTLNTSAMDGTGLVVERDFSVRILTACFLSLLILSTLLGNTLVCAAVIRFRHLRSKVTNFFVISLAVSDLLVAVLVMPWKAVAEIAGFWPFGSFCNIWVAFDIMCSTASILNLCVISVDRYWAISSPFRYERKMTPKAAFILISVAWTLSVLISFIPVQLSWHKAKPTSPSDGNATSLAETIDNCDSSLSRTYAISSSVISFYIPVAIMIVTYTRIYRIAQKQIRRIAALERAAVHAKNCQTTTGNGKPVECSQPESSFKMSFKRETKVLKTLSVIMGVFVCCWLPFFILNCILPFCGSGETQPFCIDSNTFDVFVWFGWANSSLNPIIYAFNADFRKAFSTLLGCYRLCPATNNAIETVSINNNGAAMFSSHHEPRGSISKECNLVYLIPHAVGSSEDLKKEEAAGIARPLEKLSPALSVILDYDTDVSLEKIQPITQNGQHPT

Compound | Emax [1] | other results
CC[S+]([O-])c1ccc(-c2ccccc2OCF)cc1 (centres undefined) | 16% | 
O=Cc1ccc(-c2cccc(OC(F)F)c2)cc1 | 37% | 
CS(=N)(=O)c1ccc(-c2ccccc2OCF)cc1 (racemic) |  | Activity [2]: Non-Toxic; Activity (Mus musculus [3]): Active; Activity (Mus musculus [4]): Active; Emax [1, 7]: 55%; Activity (Mus musculus [5]): Active; Kp [6]: 0.55
O=Cc1cccc(-c2ccccc2OCF)c1 | 23% | 
O=Cc1cccc(-c2ccccc2OC(F)F)c1 | 12% | 
O=Cc1ccc(-c2ccccc2SC(F)F)cc1 |  | Emax [1, 7]: 44%
CN=S(C)(=O)c1ccc(-c2ccccc2OCF)cc1 (centres undefined) | 30% | 
CC(=O)c1ccc(-c2ccccc2OCF)cc1 | 11% | 
O=Cc1ccc(-c2ccccc2OC(F)F)cc1 |  | Emax [1, 7]: 45%
CCS(=N)(=O)c1ccc(-c2ccccc2OCF)cc1 (centres undefined) |  | Emax [1, 7]: 54%
CS(=N)(=O)c1ccc(-c2ccccc2OCF)c(Cl)c1 (centres undefined) | 20% | 
O=Cc1ccc(-c2ccccc2SCF)cc1 | 14% | 
NS(=O)(=O)c1ccc(-c2ccccc2OCF)cc1 | 31% | 
N[C@@H](Cc1ccc(O)c(O)c1)C(=O)O |  | Activity (Mus musculus [3]): Active
C[S+]([O-])c1ccc(-c2ccccc2OCF)cc1 (racemic) |  | Emax [1, 7]: 60%

More lines, main results first:

Emax [1] | Compound | other results
29% | O=Cc1ccc(-c2ccc(OCF)cc2)cc1 | 
1% | CS(=N)(=O)c1ccc(-c2ncccc2OCF)cc1 (centres undefined) | 
38% | CNS(=O)(=O)c1ccc(-c2ccccc2OCF)cc1 | 
12% | CS(=N)(=O)c1ccc(-c2ccccc2OCF)cc1Cl (centres undefined) | 
7% | O=C(O)c1ccc(-c2ccccc2OCF)cc1 | 
28% | COC(=O)c1ccc(-c2ccccc2OCF)cc1 | 
35% | O=Cc1ccc(-c2ccc(OC(F)F)cc2)cc1 | 
25% | O=Cc1ccc(-c2cccc(OCF)c2)cc1 | 
16% | NC(=O)c1ccc(-c2ccccc2OCF)cc1 | 
